Test results taken from ChEMBL document CHEMBL4689842, “EUbOPEN Chemogenomics Library wave 1” (2021).
Where “and” joins values, the source holds several entries; their conditions need not be identical. Identical values can stand only once.

System: Fibroblast
Experiment: Multiplex assay against human fibroblast
Type: toxicity, cell-based
How it was run: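 Live cells were stained at seeding with Hoechst33342, BioTracker Green Microtubule Cytoskeleton Dye, MitoTracker Red and Annexin V Alexa Fluor 680, then imaged on a CQ1 microscope at 37°C and 5% CO2 after compound addition. CellPathfinder machine-learning gating split cells into Hoechst high-intensity objects or normal cells. Normal cells were split into healthy, pyknosed or fragmented nuclei, and pyknosed cells into mitotic or apoptotic. Tubulin, mitochondrial-mass and membrane-permeability phenotypes are per cents of healthy-nucleus cells.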

[1] = 12 h, 10 µM, compound concentration 10 uM, replicate 1
[2] = 12 h, 10 µM, compound concentration 10 uM, replicate 2
[3] = 24 h, 10 µM, compound concentration 10 uM, replicate 1
[4] = 24 h, 10 µM, compound concentration 10 uM, replicate 2
[5] = 12 h, 1 µM, compound concentration 1 uM, replicate 1
[6] = 12 h, 1 µM, compound concentration 1 uM, replicate 2
[7] = 24 h, 1 µM, compound concentration 1 uM, replicate 1
[8] = 24 h, 1 µM, compound concentration 1 uM, replicate 2
[9] = 48 h, 1 µM, compound concentration 1 uM, replicate 1
[10] = 48 h, 1 µM, compound concentration 1 uM, replicate 2
[11] = 48 h, 10 µM, compound concentration 10 uM, replicate 1
[12] = 48 h, 10 µM, compound concentration 10 uM, replicate 2

SMILES: COc1ccc(Oc2cc(NCCC(F)(F)F)c3ncc(-c4ccc(C(=O)NC5CC5)c(C)c4)n3n2)c(F)c1F [BAY-1217389]
- Population Apoptotic (%) [1]: 63% and 54%
- Population Fragmented Nuclei (%) [1]: 28% and 27%
- Population Healthy Nuclei (%) [1]: 48% and 59%
- Population Hoechst High Intensity Objects (%) [1]: 18% and 14%
- Population Membrane Permeable-Phenotype (%) [1]: 18% and 15%
- Population Mitotic Cells (%) [1]: 36% and 45%
- Population Normal (%) [1]: 81% and 85%
- Population Pyknosed Nuclei (%) [1]: 23% and 12%
- Population Tubulin-Different-Phenotype (%) [1]: 45% and 31%
- Total Cell Count [1]: 203 and 339
- Population Apoptotic (%) [2]: 65% and 22%
- Population Fragmented Nuclei (%) [2]: 35% and 55%
- Population Healthy Nuclei (%) [2]: 33% and 28%
- Population Hoechst High Intensity Objects (%) [2]: 23% and 34%
- Population Membrane Permeable-Phenotype (%) [2]: 20%
- Population Mitochondria Different-Phenotype (%) [2]: 34% and 18%
- Population Mitotic Cells (%) [2]: 35% and 77%
- Population Normal (%) [2]: 76% and 65%
- Population Pyknosed Nuclei (%) [2]: 30% and 16%
- Population Tubulin-Different-Phenotype (%) [2]: 38% and 50%
- Total Cell Count [2]: 170 and 86
- Population Apoptotic (%) [3]: 77% and 48%
- Population Fragmented Nuclei (%) [3]: 30% and 23%
- Population Healthy Nuclei (%) [3]: 41% and 63%
- Population Hoechst High Intensity Objects (%) [3]: 15% and 13%
- Population Membrane Permeable-Phenotype (%) [3]: 12% and 8%
- Population Mitotic Cells (%) [3]: 22% and 51%
- Population Normal (%) [3]: 84% and 86%
- Population Pyknosed Nuclei (%) [3]: 27% and 13%
- Population Tubulin-Different-Phenotype (%) [3]: 59% and 27%
- Total Cell Count [3]: 211 and 319
- Population Fragmented Nuclei (%) [4]: 54% and 47%
- Population Healthy Nuclei (%) [4]: 20% and 36%
- Population Hoechst High Intensity Objects (%) [4]: 19% and 30%
- Population Membrane Permeable-Phenotype (%) [4]: 18% and 19%
- Population Mitochondria Different-Phenotype (%) [4]: 18% and 23%
- Population Mitotic Cells (%) [4]: 32% and 88%
- Population Normal (%) [4]: 80% and 69%
- Population Pyknosed Nuclei (%) [4]: 24% and 15%
- Population Tubulin-Different-Phenotype (%) [4]: 29% and 52%

SMILES: OC1(c2ccc(Cl)cc2)CCN(Cc2c[nH]c3ccccc23)CC1
- Population Apoptotic (%) [5]: 58%
- Population Fragmented Nuclei (%) [5]: 26%
- Population Healthy Nuclei (%) [5]: 41%
- Population Hoechst High Intensity Objects (%) [5]: 11%
- Population Membrane Permeable-Phenotype (%) [5]: 22%
- Population Mitochondria Different-Phenotype (%) [5]: 6%
- Population Mitotic Cells (%) [5]: 41%
- Population Normal (%) [5]: 88%
- Population Pyknosed Nuclei (%) [5]: 32%
- Population Tubulin-Different-Phenotype (%) [5]: 33%
- Total Cell Count [5]: 169
- Population Apoptotic (%) [6]: 0%
- Population Fragmented Nuclei (%) [6]: 13%
- Population Healthy Nuclei (%) [6]: 77%
- Population Hoechst High Intensity Objects (%) [6]: 10%
- Population Membrane Permeable-Phenotype (%) [6]: 3%
- Population Mitochondria Different-Phenotype (%) [6]: 13%
- Population Mitotic Cells (%) [6]: 100%
- Population Normal (%) [6]: 89%
- Population Pyknosed Nuclei (%) [6]: 9%
- Population Tubulin-Different-Phenotype (%) [6]: 9%
- Total Cell Count [6]: 78
- Population Apoptotic (%) [1]: 63%
- Population Fragmented Nuclei (%) [1]: 37%
- Population Healthy Nuclei (%) [1]: 38%
- Population Hoechst High Intensity Objects (%) [1]: 30%
- Population Membrane Permeable-Phenotype (%) [1]: 13%
- Population Mitochondria Different-Phenotype (%) [1]: 34%
- Population Mitotic Cells (%) [1]: 36%
- Population Normal (%) [1]: 69%
- Population Pyknosed Nuclei (%) [1]: 23%
- Population Tubulin-Different-Phenotype (%) [1]: 90%
- Total Cell Count [1]: 246
- Population Apoptotic (%) [2]: 42%
- Population Fragmented Nuclei (%) [2]: 13%
- Population Hoechst High Intensity Objects (%) [2]: 3%
- Population Membrane Permeable-Phenotype (%) [2]: 4%
- Population Mitochondria Different-Phenotype (%) [2]: 95%
- Population Mitotic Cells (%) [2]: 57%
- Population Normal (%) [2]: 96%
- Population Pyknosed Nuclei (%) [2]: 47%
- Population Tubulin-Different-Phenotype (%) [2]: 60%
- Total Cell Count [2]: 74
- Population Apoptotic (%) [7]: 52%
- Population Fragmented Nuclei (%) [7]: 29%
- Population Healthy Nuclei (%) [7]: 47%
- Population Hoechst High Intensity Objects (%) [7]: 14%
- Population Membrane Permeable-Phenotype (%) [7]: 25%
- Population Mitochondria Different-Phenotype (%) [7]: 10%
- Population Mitotic Cells (%) [7]: 47%
- Population Normal (%) [7]: 85%
- Population Pyknosed Nuclei (%) [7]: 22%
- Population Tubulin-Different-Phenotype (%) [7]: 42%
- Total Cell Count [7]: 174
- Population Apoptotic (%) [8]: 20%
- Population Fragmented Nuclei (%) [8]: 5%
- Population Healthy Nuclei (%) [8]: 88%
- Population Hoechst High Intensity Objects (%) [8]: 8%
- Population Membrane Permeable-Phenotype (%) [8]: 4%
- Population Mitochondria Different-Phenotype (%) [8]: 13%
- Population Mitotic Cells (%) [8]: 80%
- Population Normal (%) [8]: 91%
- Population Pyknosed Nuclei (%) [8]: 6%
- Population Tubulin-Different-Phenotype (%) [8]: 8%
- Total Cell Count [8]: 77
- Population Apoptotic (%) [3]: 64%
- Population Fragmented Nuclei (%) [3]: 24%
- Population Healthy Nuclei (%) [3]: 50%
- Population Hoechst High Intensity Objects (%) [3]: 43%
- Population Membrane Permeable-Phenotype (%) [3]: 20%
- Population Mitochondria Different-Phenotype (%) [3]: 51%
- Population Mitotic Cells (%) [3]: 35%
- Population Normal (%) [3]: 56%
- Population Pyknosed Nuclei (%) [3]: 24%
- Population Tubulin-Different-Phenotype (%) [3]: 75%
- Total Cell Count [3]: 224
- Population Apoptotic (%) [4]: 66%
- Population Fragmented Nuclei (%) [4]: 21%
- Population Healthy Nuclei (%) [4]: 27%
- Population Hoechst High Intensity Objects (%) [4]: 5%
- Population Membrane Permeable-Phenotype (%) [4]: 5%
- Population Mitochondria Different-Phenotype (%) [4]: 94%
- Population Mitotic Cells (%) [4]: 33%
- Population Normal (%) [4]: 94%
- Population Pyknosed Nuclei (%) [4]: 51%
- Population Tubulin-Different-Phenotype (%) [4]: 52%
- Total Cell Count [4]: 85
- Population Apoptotic (%) [9]: 82%
- Population Fragmented Nuclei (%) [9]: 33%
- Population Healthy Nuclei (%) [9]: 26%
- Population Hoechst High Intensity Objects (%) [9]: 0%
- Population Membrane Permeable-Phenotype (%) [9]: 54%
- Population Mitochondria Different-Phenotype (%) [9]: 0%
- Population Mitotic Cells (%) [9]: 17%
- Population Normal (%) [9]: 100%
- Population Pyknosed Nuclei (%) [9]: 40%
- Population Tubulin-Different-Phenotype (%) [9]: 90%
- Total Cell Count [9]: 42
- Population Apoptotic (%) [10]: 50%
- Population Fragmented Nuclei (%) [10]: 43%
- Population Healthy Nuclei (%) [10]: 54%
- Population Hoechst High Intensity Objects (%) [10]: 14%
- Population Membrane Permeable-Phenotype (%) [10]: 5%
- Population Mitochondria Different-Phenotype (%) [10]: 1%
- Population Mitotic Cells (%) [10]: 50%
- Population Normal (%) [10]: 85%
- Population Pyknosed Nuclei (%) [10]: 1%
- Population Tubulin-Different-Phenotype (%) [10]: 46%
- Total Cell Count [10]: 119
- Population Fragmented Nuclei (%) [11]: 36%
- Population Healthy Nuclei (%) [11]: 26%
- Population Hoechst High Intensity Objects (%) [11]: 40%
- Population Membrane Permeable-Phenotype (%) [11]: 16%
- Population Mitochondria Different-Phenotype (%) [11]: 56%
- Population Normal (%) [11]: 59%
- Population Pyknosed Nuclei (%) [11]: 37%
- Population Tubulin-Different-Phenotype (%) [11]: 70%
- Total Cell Count [11]: 191
- Population Apoptotic (%) [12]: 90%
- Population Fragmented Nuclei (%) [12]: 39%
- Population Healthy Nuclei (%) [12]: 24%
- Population Hoechst High Intensity Objects (%) [12]: 30%
- Population Membrane Permeable-Phenotype (%) [12]: 17%
- Population Mitochondria Different-Phenotype (%) [12]: 47%
- Population Mitotic Cells (%) [12]: 9%
- Population Normal (%) [12]: 69%
- Population Pyknosed Nuclei (%) [12]: 35%
- Population Tubulin-Different-Phenotype (%) [12]: 52%
- Total Cell Count [12]: 133
